Data published in ChEMBL document CHEMBL3098056, “Small molecule inhibitors of anthrax lethal factor toxin” (Bioorg Med Chem, 2014).

What was measured:
[1] = biological target: T1, Lethal factor (Bacillus anthracis, UniProt P15917); experiment: Non-competitive inhibition of Bacillus anthracis lethal factor assessed as MCA-KKVYPYPME[dnp]K amide cleavage after 30 mins by Eadie-Hofstee plot analysis
T1 sequence (P15917 whole entry): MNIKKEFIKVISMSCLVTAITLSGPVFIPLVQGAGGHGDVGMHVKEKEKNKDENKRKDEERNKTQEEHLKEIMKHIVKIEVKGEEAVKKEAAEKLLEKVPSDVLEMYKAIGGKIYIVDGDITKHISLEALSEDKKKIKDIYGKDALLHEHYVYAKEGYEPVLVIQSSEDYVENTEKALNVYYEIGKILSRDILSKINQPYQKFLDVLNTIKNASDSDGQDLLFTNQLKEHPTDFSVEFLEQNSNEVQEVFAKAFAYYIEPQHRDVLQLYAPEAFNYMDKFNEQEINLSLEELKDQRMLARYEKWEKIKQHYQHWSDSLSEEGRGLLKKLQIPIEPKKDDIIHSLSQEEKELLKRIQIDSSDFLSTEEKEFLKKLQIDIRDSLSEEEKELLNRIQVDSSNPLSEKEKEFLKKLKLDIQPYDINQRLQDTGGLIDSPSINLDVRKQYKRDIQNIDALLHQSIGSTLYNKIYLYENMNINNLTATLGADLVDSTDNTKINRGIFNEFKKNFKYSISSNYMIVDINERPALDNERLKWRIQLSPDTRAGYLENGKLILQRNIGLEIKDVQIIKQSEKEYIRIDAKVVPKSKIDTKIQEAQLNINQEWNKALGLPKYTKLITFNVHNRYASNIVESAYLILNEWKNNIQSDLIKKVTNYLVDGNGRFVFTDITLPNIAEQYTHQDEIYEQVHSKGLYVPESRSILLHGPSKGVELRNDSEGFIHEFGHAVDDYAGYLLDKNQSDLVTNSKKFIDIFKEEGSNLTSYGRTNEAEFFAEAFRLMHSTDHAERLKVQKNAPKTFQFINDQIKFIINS

[2] = biological target: T1, Lethal factor; experiment: Non-competitive inhibition of Bacillus anthracis lethal factor using 100 uM MCA-KKVYPYPME[dnp]K amide as substrate after 30 mins by Eadie-Hofstee plot analysis
[3] = biological target: T1, Lethal factor; experiment: Non-competitive inhibition of Bacillus anthracis lethal factor using 50 uM MCA-KKVYPYPME[dnp]K amide as substrate after 30 mins by Eadie-Hofstee plot analysis
[4] = biological target: T1, Lethal factor; experiment: Non-competitive inhibition of Bacillus anthracis lethal factor using 25 uM MCA-KKVYPYPME[dnp]K amide as substrate after 30 mins by Eadie-Hofstee plot analysis
[5] = biological target: T1, Lethal factor; experiment: Non-competitive inhibition of Bacillus anthracis lethal factor using 12.5 uM MCA-KKVYPYPME[dnp]K amide as substrate after 30 mins by Eadie-Hofstee plot analysis
[6] = biological target: T1, Lethal factor; experiment: Non-competitive inhibition of Bacillus anthracis lethal factor using 6.25 uM MCA-KKVYPYPME[dnp]K amide as substrate after 30 mins by Eadie-Hofstee plot analysis
[7] = biological target: Matrix metalloproteinase-9 (Homo sapiens, UniProt P14780); experiment: Inhibition of human MMP-9 after 60 mins by FRET assay
Matrix metalloproteinase-9, sequence (P14780 whole entry): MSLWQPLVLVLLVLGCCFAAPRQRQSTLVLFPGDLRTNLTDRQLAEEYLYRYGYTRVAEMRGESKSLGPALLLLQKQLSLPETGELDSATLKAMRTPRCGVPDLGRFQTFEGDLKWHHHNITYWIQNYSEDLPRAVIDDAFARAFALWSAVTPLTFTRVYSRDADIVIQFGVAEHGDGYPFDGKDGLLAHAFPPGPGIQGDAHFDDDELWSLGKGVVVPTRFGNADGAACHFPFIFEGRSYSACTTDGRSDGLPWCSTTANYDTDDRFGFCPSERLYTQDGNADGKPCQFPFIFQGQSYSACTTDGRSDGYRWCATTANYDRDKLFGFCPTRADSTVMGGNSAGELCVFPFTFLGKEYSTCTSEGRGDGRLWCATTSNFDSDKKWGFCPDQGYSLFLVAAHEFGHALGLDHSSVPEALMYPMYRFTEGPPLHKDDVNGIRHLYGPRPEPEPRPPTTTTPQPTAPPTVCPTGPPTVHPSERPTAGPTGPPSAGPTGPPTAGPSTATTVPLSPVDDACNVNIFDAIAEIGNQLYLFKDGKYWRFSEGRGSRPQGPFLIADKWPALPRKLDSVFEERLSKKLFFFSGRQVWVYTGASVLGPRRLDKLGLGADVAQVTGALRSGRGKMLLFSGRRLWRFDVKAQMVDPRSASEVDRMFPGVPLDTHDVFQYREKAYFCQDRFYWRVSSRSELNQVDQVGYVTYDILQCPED
Procedure, shortened: (§1)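 MMP-1 (38 nM) or MMP-9 (13 nM) with 50 fluorogenic substrate in 50 mM MOPS pH 6.0 and 0.05% NP-40, 37 °C for 60 min (linear range 90 min). Stopped with acetic acid (0.5% final); emission at 440 nm, excitation at 340 nm.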

[8] = biological target: T2, Interstitial collagenase (Homo sapiens, UniProt P03956); experiment: Inhibition of human MMP-1 after 60 mins by FRET assay; procedure, shortened: as §1
T2 sequence (P03956 whole entry): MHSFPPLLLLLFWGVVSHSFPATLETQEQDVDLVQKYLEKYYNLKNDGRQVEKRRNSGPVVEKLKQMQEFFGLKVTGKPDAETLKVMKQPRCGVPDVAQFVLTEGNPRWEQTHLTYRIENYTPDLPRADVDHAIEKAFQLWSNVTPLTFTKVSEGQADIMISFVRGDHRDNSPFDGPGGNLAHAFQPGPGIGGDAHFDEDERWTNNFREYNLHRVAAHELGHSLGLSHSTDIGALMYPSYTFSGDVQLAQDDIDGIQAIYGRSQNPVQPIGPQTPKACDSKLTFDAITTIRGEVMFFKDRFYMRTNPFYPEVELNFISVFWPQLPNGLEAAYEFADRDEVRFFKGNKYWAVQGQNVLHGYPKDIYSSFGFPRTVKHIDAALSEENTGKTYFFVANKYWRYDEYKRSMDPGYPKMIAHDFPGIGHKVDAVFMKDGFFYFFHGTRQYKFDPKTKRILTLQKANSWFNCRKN

[9] = biological target: Botulinum neurotoxin type A (Clostridium botulinum, UniProt P0DPI0); experiment: Inhibition of Clostridium bolulinum BoNT/A assessed as cleavage of MOCAc-Lys-Lys-Val-Tyr-Pro-Tyr-Pro-Met-Glu-Lys(Dnp)-NH2 after 40 mins by FRET assay
Botulinum neurotoxin type A, sequence (P0DPI0 2-448 limits assumed): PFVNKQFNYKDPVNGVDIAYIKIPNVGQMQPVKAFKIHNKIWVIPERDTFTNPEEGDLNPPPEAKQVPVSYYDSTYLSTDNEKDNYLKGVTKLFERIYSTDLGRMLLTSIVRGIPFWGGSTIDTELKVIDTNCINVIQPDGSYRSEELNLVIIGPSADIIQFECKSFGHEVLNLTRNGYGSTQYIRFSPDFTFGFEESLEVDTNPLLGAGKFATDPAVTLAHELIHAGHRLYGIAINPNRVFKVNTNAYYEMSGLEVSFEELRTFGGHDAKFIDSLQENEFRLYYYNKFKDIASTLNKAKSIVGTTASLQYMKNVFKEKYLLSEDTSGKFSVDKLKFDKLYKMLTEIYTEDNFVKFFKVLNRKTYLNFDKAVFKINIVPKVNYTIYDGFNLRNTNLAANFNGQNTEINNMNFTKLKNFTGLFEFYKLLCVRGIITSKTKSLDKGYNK
Procedure, shortened: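 BoNT/A light chain (2 nM) in a 96-well FRET format. Reactions were stopped with acetic acid to 0.5% and cleaved-substrate fluorescence read at 485 nm with excitation at 398 nm. The same format served for IC50 and mechanism kinetics.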

[10] = biological target: T1, Lethal factor; experiment: Non-competitive inhibition of Bacillus anthracis lethal factor using 3.12 uM MCA-KKVYPYPME[dnp]K amide as substrate after 30 mins by Eadie-Hofstee plot analysis
[11] = biological target: T1, Lethal factor; experiment: Inhibition of Bacillus anthracis lethal factor assessed as MCA-KKVYPYPME[dnp]K amide cleavage after 30 mins by fluorescence plate reader analysis
[12] = biological target: T1, Lethal factor
[13] = biological target: T1, Lethal factor; experiment: Inhibition of Bacillus anthracis lethal factor by fluorescence assay
Procedure, shortened: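 FRET-based assay: LF cleaves a SNAP-derived fluorogenic peptide, and cleavage is read as a change in fluorescence.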

| Compound | Ki [1] [µM] | IC50 [2] [µM] | IC50 [3] [µM] | IC50 [4] [µM] | IC50 [5] [µM] | IC50 [6] [µM] | IC50 [7] [µM] | IC50 [8] [µM] | IC50 [9] [µM] | Ki [10] [µM] | IC50 [11] [µM] | Ki [12] [µM] | Ki [13] [µM] |
| --- | --- | --- | --- | --- | --- | --- | --- | --- | --- | --- | --- | --- | --- |
| Cc1cc(N)c2cc(NC(=O)c3ccc(-c4ccc5ncccc5c4)cc3)ccc2n1 | 1.14 | 1.1 | 1.16 | 1.22 | 1.25 | 1.26 | 1.7 | > 100 | 38 | 1.26 | 1.6 |  |  |
| COc1ccccc1CCC(=O)Nc1ccc2nc(C)cc(N)c2c1 | 2.88 | 1.22 | 1.1 | 0.952 | 0.841 | 0.729 | > 100 | > 100 | > 100 | 0.478 | 3 |  |  |
| Cc1cc(S(=O)(=O)N[C@@H](C(=O)NO)C2CCOCC2)ccc1F |  |  |  |  |  |  |  |  |  |  |  | 0.024 |  |
| O=c1oc2c(O)c(O)ccc2c2c1CCC2 |  |  |  |  |  |  |  |  |  |  |  |  | 0.57 |
